Published values from different studies.
Protocols differ between the studies behind these lines.
Target: Calcium/calmodulin-dependent protein kinase type 1 (CAMK1, Homo sapiens, UniProt Q14012)

Structure (SMILES) | test | setting | endpoint | result
N#CC1(c2ccccn2)CCN(Cc2cc(C(=O)O)c(=O)n3ccccc23)CC1 | cell-free assay, competition with immobilised ligand | 1 µM | remaining binding | 76%
O=c1[nH]c2ccccc2n1C1CCN(Cc2ccc(-c3[nH]c4cc5ncnc5cc4nc3-c3ccccc3)cc2)CC1 | cell-free assay | 0.5 µM | remaining signal | 95.1%
COc1ncccc1-c1cnn2ccc(N3CCN(C(=O)OC(C)C)CC3)nc12 | binding, competition with immobilised ligand | 1 µM | remaining binding | 100%
Cn1cc(-c2cc(F)cc(N3CCn4c(cc5c4CCCC5)C3=O)c2CO)cc(Nc2ccc(N3CCN(C4COC4)CC3)cn2)c1=O | enzyme activity, inhibitor | 0.1 µM | inhibition | 0%
CC(C)(C)c1cc(C=C(C#N)C#N)cc(Br)c1O | enzyme activity, inhibitor | 0.5 µM | remaining activity | 97.5%
COc1cc(Nc2ncc(F)c(Nc3ccc4c(n3)NC(=O)C(C)(C)O4)n2)cc(OC)c1OC | binding, competition with immobilised ligand | 10 µM | inhibition | 97%
C#Cc1n[nH]c2c(-c3cn(C(C)c4ccccn4)c(=O)[nH]c3=O)cc(F)cc12 (stereo not shown) | enzyme activity, inhibitor | 1 µM | inhibition | -18.7%
Cn1cncc1[C@@](O)(COc1ccc(C#N)cc1-c1ccc(OC(F)(F)F)cc1)c1ccc(C#N)cc1 | cell-free assay, competition with immobilised ligand | 1 µM | remaining binding | 100%
C#Cc1n[nH]c2c(-c3cn([C@@H](C)c4ccccc4)c(=O)[nH]c3=O)cc(F)cc12 | enzyme activity, inhibitor | 0.1 µM | inhibition | 14.4%
Cc1nn(C)cc1-c1nc2c(N3CCN(Cc4ccc(Cl)cc4)CC3)c(Cl)cnc2[nH]1 | binding, competition with immobilised ligand | 1 µM | remaining binding | 100%
